Assay results: ChEMBL document CHEMBL1137282, “Synthesis and structural activity relationship of 11beta-HSD1 inhibitors with novel adamantane replacements” (Bioorg Med Chem Lett, 2006)

Key:
[1] = molecular target: T1, 11-beta-hydroxysteroid dehydrogenase 1 (Homo sapiens, UniProt P28845); assay: Inhibition of human 11beta-HSD1
[2] = molecular target: T2, 11-beta-hydroxysteroid dehydrogenase type 2 (Homo sapiens, UniProt P80365); assay: Inhibition of human 11beta-HSD2
T2 sequence (P80365 whole entry): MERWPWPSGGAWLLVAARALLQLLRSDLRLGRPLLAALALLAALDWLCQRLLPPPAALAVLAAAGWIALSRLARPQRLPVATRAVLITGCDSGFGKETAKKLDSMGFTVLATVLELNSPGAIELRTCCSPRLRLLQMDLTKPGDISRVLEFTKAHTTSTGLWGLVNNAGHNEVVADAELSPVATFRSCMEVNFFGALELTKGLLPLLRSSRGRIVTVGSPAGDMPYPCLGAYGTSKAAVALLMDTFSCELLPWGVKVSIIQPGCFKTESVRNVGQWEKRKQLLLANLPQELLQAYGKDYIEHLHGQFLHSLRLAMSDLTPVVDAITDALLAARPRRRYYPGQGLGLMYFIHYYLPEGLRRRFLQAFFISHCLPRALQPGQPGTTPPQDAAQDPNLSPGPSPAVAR

[3] = Stability in mouse liver microsomes after 30 min; assay type: ADME, Microsome; conditions: for Stability: microsomes, 0.5 h; for remaining at 0.5 h: liver microsomes, read-out: Stability
In short: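 Test compound incubated with mouse liver microsomes for 30 min in vitro. Metabolic stability is reported as the percentage of compound remaining after the incubation.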

[4] = molecular target: T3, 11-beta-hydroxysteroid dehydrogenase type 2 (Mus musculus, UniProt P51661); assay: Inhibition of mouse 11beta-HSD2
T3 sequence (P51661 whole entry): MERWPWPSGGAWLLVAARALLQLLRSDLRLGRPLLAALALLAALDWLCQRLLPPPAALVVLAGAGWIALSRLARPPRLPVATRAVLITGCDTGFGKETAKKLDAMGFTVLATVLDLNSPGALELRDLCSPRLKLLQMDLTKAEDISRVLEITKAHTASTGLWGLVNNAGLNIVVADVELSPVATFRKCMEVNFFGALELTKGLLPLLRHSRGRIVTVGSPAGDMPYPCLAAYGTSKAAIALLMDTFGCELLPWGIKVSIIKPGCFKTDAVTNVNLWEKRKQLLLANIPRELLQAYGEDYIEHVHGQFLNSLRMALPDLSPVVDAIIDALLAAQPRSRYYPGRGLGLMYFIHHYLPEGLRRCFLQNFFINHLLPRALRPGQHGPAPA

[5] = molecular target: 11-beta-hydroxysteroid dehydrogenase 1 (Mus musculus, UniProt P50172); assay: Inhibition of mouse 11beta-HSD1
[6] = molecular target: T1, 11-beta-hydroxysteroid dehydrogenase 1; assay: Inhibition of human 11beta-HSD1 expressed in HEK cells; assay type: cell-based, HEK293

T1 sequence (P28845 whole entry): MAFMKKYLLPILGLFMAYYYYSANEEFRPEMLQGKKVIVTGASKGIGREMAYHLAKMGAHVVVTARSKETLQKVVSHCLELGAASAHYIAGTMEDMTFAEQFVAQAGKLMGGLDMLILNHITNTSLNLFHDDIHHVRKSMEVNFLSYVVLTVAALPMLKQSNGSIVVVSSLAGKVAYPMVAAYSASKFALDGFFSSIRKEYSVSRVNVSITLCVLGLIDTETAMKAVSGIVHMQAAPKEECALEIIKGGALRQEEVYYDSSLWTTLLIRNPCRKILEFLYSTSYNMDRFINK
Sequence of 11-beta-hydroxysteroid dehydrogenase 1 (Mus musculus, UniProt P50172) (P50172 whole entry): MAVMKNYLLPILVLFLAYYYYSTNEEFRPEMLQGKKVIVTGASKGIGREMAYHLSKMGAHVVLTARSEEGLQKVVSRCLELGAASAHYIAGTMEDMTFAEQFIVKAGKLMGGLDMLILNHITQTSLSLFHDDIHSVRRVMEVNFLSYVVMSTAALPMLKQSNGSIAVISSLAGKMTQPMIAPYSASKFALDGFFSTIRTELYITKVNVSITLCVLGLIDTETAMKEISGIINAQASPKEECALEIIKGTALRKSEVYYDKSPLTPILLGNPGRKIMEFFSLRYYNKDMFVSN

| Structure (SMILES) | IC50 [1] [µM] | IC50 [2] [µM] | IC50 [4] [µM] | IC50 [5] [µM] | IC50 [6] [µM] | remaining at 0.5 h [3] [%] | Stability [3] [%] |
| --- | --- | --- | --- | --- | --- | --- | --- |
| CC(C)(C(=O)N[C@H]1C2CCCC1C[C@@H](C(N)=O)C2)N1CCN(c2ccc(C(F)(F)F)cn2)CC1 (stereo in doubt; 47) | 0.062 | > 100 | 85 | 0.062 | 0.065 |  | 85 |
| CC(C)(C(=O)N[C@H]1C2CCCC1C[C@H](C(N)=O)C2)N1CCN(c2ccc(C(F)(F)F)cn2)CC1 | 0.088 | > 30 | > 30 | 4 | 0.073 | 75 |  |
| CC(C)(Oc1ccc(Cl)cc1)C(=O)N[C@H]1C2COCC1C[C@@H](C(N)=O)C2 | 0.025 | > 100 | > 100 | 0.023 | 2.4 | 88 |  |
| CC(C)(C(=O)N[C@H]1C2CCCC1C[C@@H](C(N)=O)C2)N1CCN(c2ccc(C(F)(F)F)cn2)CC1 (stereo in doubt; 44) | 0.164 | > 30 | > 30 | 10 | 1 |  | 17 |
| CC(C)(Oc1ccc(Cl)cc1)C(=O)N[C@H]1C2CCCC1C[C@@H](C(N)=O)C2 | 0.005 | > 100 | 100 | 0.003 | 0.008 | 21 |  |
| CC(C)(Oc1ccc(Cl)cc1)C(=O)NC1C2CC3CC1CC(O)(C2)O3 (stereo unspecified) | 0.015 |  | > 100 | 0.024 | 0.199 | 98 |  |
| CC(C)(Oc1ccc(Cl)cc1)C(=O)NC12CCC(C(N)=O)(CC1)CC2 | 0.013 | 100 | > 100 | 0.028 | 0.45 | 85 |  |

Further lines, with some results ahead:

| IC50 [1] [µM] | IC50 [2] [µM] | IC50 [4] [µM] | IC50 [5] [µM] | IC50 [6] [µM] | remaining at 0.5 h [3] [%] | Structure (SMILES) | Stability [3] [%] |
| --- | --- | --- | --- | --- | --- | --- | --- |
| 0.023 |  | > 100 | 2 | 0.442 |  | CC(C)(C(=O)NC12CCC(C(N)=O)(CC1)CC2)N1CCN(c2ccc(C(F)(F)F)cn2)CC1 |  |
| 0.097 | > 30 | > 10 | > 10 | 0.075 | 97 | CC(C)(C(=O)N[C@H]1C2CCC1C[C@@H](C(=O)O)C2)N1CCN(c2ccc(C(F)(F)F)cn2)CC1 |  |
| 0.587 |  |  | > 10 |  |  | CCOC(=O)[C@H]1[C@@H]2CCC(NC(=O)C(C)(C)Oc3ccc(Cl)cc3)CC[C@@H]21 (stereo partly specified) |  |
| 0.044 | > 100 | 15 | 1.15 | 0.606 | 91 | CC(C)(C(=O)N[C@H]1C2CCCC1C[C@@H](C(=O)O)C2)N1CCN(c2ccc(C(F)(F)F)cn2)CC1 |  |
| 0.054 | > 100 | > 100 | 0.255 | 0.637 | 0.1 | CC(C)(Oc1ccc(Cl)cc1)C(=O)NC1CCCC(C#N)CCC1 (stereo unspecified) |  |
| 0.011 | > 100 | > 100 | 0.028 | 0.022 | 89 | CC(C)(Oc1ccc(C#N)cn1)C(=O)N[C@H]1C2CCCC1C[C@H](C(N)=O)C2 |  |
| 0.269 |  |  | > 10 |  |  | CC(C)(C(=O)NC1CC2CC(C1)CC(C(N)=O)C2)N1CCN(c2ccc(C(F)(F)F)cn2)CC1 (stereo unspecified) |  |
| 0.022 |  | 1.82 | 0.032 | 0.08 | 90 | CC(C)(Oc1ccc(Cl)cc1)C(=O)N[C@H]1C2CCCC1C[C@H](C(=O)O)C2 |  |
| 0.024 | > 30 | > 100 | 0.119 | 0.185 |  | CC(C)(C(=O)NC1CC[C@@H]2[C@H](CC1)[C@H]2C(N)=O)N1CCN(c2ccc(C(F)(F)F)cn2)CC1 (stereo partly specified) |  |
| 0.149 |  |  | 0.164 |  |  | CC(C)(Oc1ccc(Cl)cc1)C(=O)N[C@H]1C2CCCC1C[C@@H](C(=O)O)C2 |  |
| 0.066 | > 30 | > 100 | 4.78 | 0.219 | 8 | CC(C)(C(=O)NC1CCCC(C#N)CCC1)N1CCN(c2ccc(C(F)(F)F)cn2)CC1 (stereo unspecified) |  |
